Converted amounts (≈) assume the structure as drawn.
Key:
Format in all cases: functional
Acinetobacter = assay: In vitro minimum inhibitory concentration against Acinetobacter CMX 669 using brain-heart infusion agar
Procedure, shortened: (§1)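 Overnight cultures were grown in BHI broth at 36 °C. Twofold dilutions of a 2000 µg/mL stock were made in BHI agar, giving 200–0.005 µg/mL. Plates received about 10^4 organisms and were incubated for 18 h at 36 °C. MIC was the lowest concentration with no visible growth on the plate.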

Enterococcus faecium = assay: In vitro minimum inhibitory concentration against Enterococcus faecium ATCC 8043 using brain-heart infusion agar; procedure, shortened: as §1
Escherichia coli = assay: In vitro minimum inhibitory concentration against Escherichia coli Juhl using brain-heart infusion agar; procedure, shortened: as §1
Klebsiella aerogenes = assay: In vitro minimum inhibitory concentration against Enterobacter aerogenes ATCC 13048 using brain-heart infusion agar; procedure, shortened: as §1
Klebsiella pneumoniae = assay: In vitro minimum inhibitory concentration against Klebsiella pneumoniae 8045 using brain-heart infusion agar; procedure, shortened: as §1
Pseudomonas aeruginosa [1] = assay: In vitro minimum inhibitory concentration against Pseudomonas aeruginosa K799 / WT using brain-heart infusion agar; procedure, shortened: as §1
Pseudomonas aeruginosa [2] = assay: In vitro minimum inhibitory concentration against Pseudomonas aeruginosa A5007 using brain-heart infusion agar; procedure, shortened: as §1
Staphylococcus aureus [3] = assay: In vitro minimum inhibitory concentration against Staphylococcus aureus ATCC 6538P using brain-heart infusion agar; procedure, shortened: as §1
Staphylococcus aureus [4] = assay: In vitro minimum inhibitory concentration against Staphylococcus aureus A 5177 using brain-heart infusion agar; procedure, shortened: as §1
Staphylococcus aureus [5] = assay: In vitro minimum inhibitory concentration against Staphylococcus aureus CMX 553 using brain-heart infusion agar; procedure, shortened: as §1
Staphylococcus aureus [6] = assay: In vitro minimum inhibitory concentration against Staphylococcus aureus NCTC 10649 using brain-heart infusion agar; procedure, shortened: as §1
[7] = test system: Staphylococcus epidermidis; assay: In vitro minimum inhibitory concentration against Staphylococcus epidermidis 3159 using brain-heart infusion agar; procedure, shortened: as §1
Streptococcus equinus = assay: In vitro minimum inhibitory concentration against Streptococcus bovis A5169 using brain-heart infusion agar; procedure, shortened: as §1
Streptococcus agalactiae = assay: In vitro minimum inhibitory concentration against Streptococcus agalactiae CMX 508 using brain-heart infusion agar; procedure, shortened: as §1
Streptococcus pyogenes = assay: In vitro minimum inhibitory concentration against Streptococcus pyogenes 930 using brain-heart infusion agar; procedure, shortened: as §1

Compound | MIC (Acinetobacter) [µg/mL] | MIC (Enterococcus faecium) [µg/mL] | MIC (Escherichia coli) [µg/mL] | MIC (Klebsiella aerogenes) [µg/mL] | MIC (Klebsiella pneumoniae) [µg/mL] | MIC (Pseudomonas aeruginosa [1]) [µg/mL] | MIC (Pseudomonas aeruginosa [2]) [µg/mL] | MIC (Staphylococcus aureus [3]) [µg/mL] | MIC (Staphylococcus aureus [4]) [µg/mL] | MIC (Staphylococcus aureus [5]) [µg/mL] | MIC (Staphylococcus aureus [6]) [µg/mL] | MIC [7] [µg/mL] | MIC (Streptococcus equinus) [µg/mL] | MIC (Streptococcus agalactiae) [µg/mL] | MIC (Streptococcus pyogenes) [µg/mL]
O=C1CCN(c2cc3c(cc2F)c(=O)c(C(=O)O)cn3-c2ccc(F)cc2F)C1 | 12.5 (≈ 31.1 µM) | 25 (≈ 62.1 µM) | 12.5 (≈ 31.1 µM) | 12.5 (≈ 31.1 µM) | 6.2 (≈ 15.4 µM) | 50 (≈ 124 µM) | > 100 | 0.39 (≈ 0.969 µM) | 1.56 (≈ 3.88 µM) | 1.56 (≈ 3.88 µM) | 0.39 (≈ 0.969 µM) | 1.56 (≈ 3.88 µM) | > 100 | 12.5 (≈ 31.1 µM) | 25 (≈ 62.1 µM)
CON=C1CCN(c2c(F)cc3c(=O)c(C(=O)O)cn(C4CC4)c3c2F)CC1 | 3.1 (≈ 7.92 µM) | 1.56 (≈ 3.99 µM) | 1.56 (≈ 3.99 µM) | > 100 | 3.1 (≈ 7.92 µM) | > 100 | > 100 | 0.05 (≈ 0.128 µM) | 0.1 (≈ 0.256 µM) | 0.1 (≈ 0.256 µM) | 0.05 (≈ 0.128 µM) | 0.1 (≈ 0.256 µM) | 3.1 (≈ 7.92 µM) | 1.56 (≈ 3.99 µM) | 1.56 (≈ 3.99 µM)
NC1CCN(c2nc3c(cc2F)c(=O)c(C(=O)O)cn3-c2ccc(F)cc2F)C1 (centres undefined) [TOSUFLOXACIN] | 0.1 (≈ 0.247 µM) | 0.2 (≈ 0.495 µM) | 0.02 (≈ 0.0495 µM) | 0.05 (≈ 0.124 µM) | 0.02 (≈ 0.0495 µM) | 0.78 (≈ 1.93 µM) | 0.78 (≈ 1.93 µM) | 0.02 (≈ 0.0495 µM) | 0.05 (≈ 0.124 µM) | 0.05 (≈ 0.124 µM) | – | 0.1 (≈ 0.247 µM) | 0.39 (≈ 0.965 µM) | 0.39 (≈ 0.965 µM) | 0.2 (≈ 0.495 µM)

Other lines, results leading:

MIC (Acinetobacter) [µg/mL] | MIC (Enterococcus faecium) [µg/mL] | MIC (Escherichia coli) [µg/mL] | MIC (Klebsiella aerogenes) [µg/mL] | MIC (Klebsiella pneumoniae) [µg/mL] | MIC (Pseudomonas aeruginosa [1]) [µg/mL] | MIC (Pseudomonas aeruginosa [2]) [µg/mL] | MIC (Staphylococcus aureus [3]) [µg/mL] | MIC (Staphylococcus aureus [4]) [µg/mL] | MIC (Staphylococcus aureus [5]) [µg/mL] | MIC (Staphylococcus aureus [6]) [µg/mL] | MIC [7] [µg/mL] | MIC (Streptococcus equinus) [µg/mL] | MIC (Streptococcus agalactiae) [µg/mL] | MIC (Streptococcus pyogenes) [µg/mL] | Compound
0.39 (≈ 1.08 µM) | 0.78 (≈ 2.16 µM) | 0.39 (≈ 1.08 µM) | 0.78 (≈ 2.16 µM) | 0.1 (≈ 0.278 µM) | 1.56 (≈ 4.33 µM) | 3.1 (≈ 8.6 µM) | 0.02 (≈ 0.0555 µM) | 0.05 (≈ 0.139 µM) | 0.05 (≈ 0.139 µM) | 0.02 (≈ 0.0555 µM) | 0.1 (≈ 0.278 µM) | 1.56 (≈ 4.33 µM) | 0.78 (≈ 2.16 µM) | 0.78 (≈ 2.16 µM) | CO/N=C1\CCN(c2nc3c(cc2F)c(=O)c(C(=O)O)cn3C2CC2)C1
0.78 (≈ 1.81 µM) | 0.39 (≈ 0.904 µM) | 0.78 (≈ 1.81 µM) | 3.1 (≈ 7.19 µM) | 0.78 (≈ 1.81 µM) | 6.2 (≈ 14.4 µM) | 6.2 (≈ 14.4 µM) | 0.02 (≈ 0.0464 µM) | 0.05 (≈ 0.116 µM) | 0.05 (≈ 0.116 µM) | 0.05 (≈ 0.116 µM) | 0.05 (≈ 0.116 µM) | 1.56 (≈ 3.62 µM) | 0.39 (≈ 0.904 µM) | 0.39 (≈ 0.904 µM) | CO/N=C1/CCN(c2cc3c(cc2F)c(=O)c(C(=O)O)cn3-c2ccc(F)cc2F)C1

— ChEMBL document CHEMBL1125434, “Preparation and in vitro and in vivo evaluation of quinolones with selective activity against gram-positive organisms” (1992)
